Test [1] concerns HeLa. In words: Cell cycle arrest in human HeLa cells assessed as increase in G0/G1 phase after 24 hrs by FACS analysis. In kind it is functional, cell-based. In short, it runs like this:
(§1)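 HeLa or KYSE150 cells (5×10^5) were exposed for 24 h to 10 or 100 μM in RPMI 1640 with 10% FBS, then trypsinized. Cells were fixed in ice-cold 70% ethanol, PBS-washed and stained with propidium iodide (10 μg/mL) plus RNase A (0.2 mg/mL) for 30 min at 25 °C. Phase distribution was read by flow cytometry.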
In general terms: In flow cytometry, cells or beads pass a laser one at a time.

Test [2] concerns HeLa. In words: Cell cycle arrest in human HeLa cells assessed as reduction in G2/M phase after 24 hrs by FACS analysis. In kind it is functional, cell-based. In short, it runs like this:
as §1

Test [3] can be described thus: Cell cycle arrest in human KYSE-150 cells assessed as increase in G0/G1 phase after 24 hrs by FACS analysis. In kind it is functional, cell-based. The method, boiled down:
as §1

Test [4] is described as follows: Cell cycle arrest in human KYSE-150 cells assessed as reduction in G2/M phase after 24 hrs by FACS analysis. In kind it is functional, cell-based. In short, it runs like this:
as §1

The target of test [5] is T1, Lysine-specific demethylase 7A/7B (Homo sapiens) (UniProt Q9UPP1+Q6ZMT4). In words: Inhibition of KDM7A/7B in human KYSE-150 cells assessed as H3K27me2 level at GI50 after 24 hrs by Western blot analysis. In kind it is cell-based. The method, boiled down: (§2)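 Cells (5×10^5) were treated for 24 h in OPTI-MEM and lysed in SDS buffer. Equal protein amounts, set by Bradford assay, were resolved on 4–20% SDS-PAGE and blotted. Blots were probed with anti-H3K27me2 (1:1000) and anti-H3 (1:100000) as loading reference, detected with an HRP secondary antibody, and visualized by ECL.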
T1 sequence (Q9UPP1 whole entry, looked up, one chain of several): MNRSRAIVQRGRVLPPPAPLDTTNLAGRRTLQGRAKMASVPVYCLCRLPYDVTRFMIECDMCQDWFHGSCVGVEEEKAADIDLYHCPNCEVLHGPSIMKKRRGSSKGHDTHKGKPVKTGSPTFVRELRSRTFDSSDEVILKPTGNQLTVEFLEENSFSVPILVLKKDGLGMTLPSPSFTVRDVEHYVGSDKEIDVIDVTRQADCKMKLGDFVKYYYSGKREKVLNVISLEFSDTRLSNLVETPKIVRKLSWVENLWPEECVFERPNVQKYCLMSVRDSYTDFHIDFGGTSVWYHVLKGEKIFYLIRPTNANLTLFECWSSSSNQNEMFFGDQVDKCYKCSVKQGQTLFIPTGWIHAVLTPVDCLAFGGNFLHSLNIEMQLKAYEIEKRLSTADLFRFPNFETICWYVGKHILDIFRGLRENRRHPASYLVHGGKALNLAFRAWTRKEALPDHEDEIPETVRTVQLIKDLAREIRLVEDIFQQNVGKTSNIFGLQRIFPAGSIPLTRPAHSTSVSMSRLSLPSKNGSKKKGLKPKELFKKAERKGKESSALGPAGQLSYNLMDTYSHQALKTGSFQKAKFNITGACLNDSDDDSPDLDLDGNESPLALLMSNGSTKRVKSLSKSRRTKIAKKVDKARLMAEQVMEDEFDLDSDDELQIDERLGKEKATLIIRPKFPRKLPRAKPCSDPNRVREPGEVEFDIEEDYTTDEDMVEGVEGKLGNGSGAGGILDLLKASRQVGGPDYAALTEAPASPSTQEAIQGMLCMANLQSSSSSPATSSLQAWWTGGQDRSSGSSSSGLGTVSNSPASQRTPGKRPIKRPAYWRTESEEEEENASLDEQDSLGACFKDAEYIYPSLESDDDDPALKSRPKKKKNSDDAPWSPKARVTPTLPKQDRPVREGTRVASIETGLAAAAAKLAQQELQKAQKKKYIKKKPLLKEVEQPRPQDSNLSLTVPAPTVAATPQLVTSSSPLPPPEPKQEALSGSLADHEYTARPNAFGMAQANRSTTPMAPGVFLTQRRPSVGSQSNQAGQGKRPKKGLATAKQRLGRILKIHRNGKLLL
(Immunoblotting shows a protein as a band on a membrane.)

Test [6] deals with T1, Lysine-specific demethylase 7A/7B (Homo sapiens). The test can be described thus: Inhibition of KDM7A/7B in human HeLa cells assessed as H3K27me2 level at GI50 after 24 hrs by Western blot analysis. In kind it is cell-based. The method, boiled down:
as §2

Test [7] deals with T2, Lysine-specific demethylase 7A (Homo sapiens, UniProt Q6ZMT4).
T2 sequence (Q6ZMT4 whole entry): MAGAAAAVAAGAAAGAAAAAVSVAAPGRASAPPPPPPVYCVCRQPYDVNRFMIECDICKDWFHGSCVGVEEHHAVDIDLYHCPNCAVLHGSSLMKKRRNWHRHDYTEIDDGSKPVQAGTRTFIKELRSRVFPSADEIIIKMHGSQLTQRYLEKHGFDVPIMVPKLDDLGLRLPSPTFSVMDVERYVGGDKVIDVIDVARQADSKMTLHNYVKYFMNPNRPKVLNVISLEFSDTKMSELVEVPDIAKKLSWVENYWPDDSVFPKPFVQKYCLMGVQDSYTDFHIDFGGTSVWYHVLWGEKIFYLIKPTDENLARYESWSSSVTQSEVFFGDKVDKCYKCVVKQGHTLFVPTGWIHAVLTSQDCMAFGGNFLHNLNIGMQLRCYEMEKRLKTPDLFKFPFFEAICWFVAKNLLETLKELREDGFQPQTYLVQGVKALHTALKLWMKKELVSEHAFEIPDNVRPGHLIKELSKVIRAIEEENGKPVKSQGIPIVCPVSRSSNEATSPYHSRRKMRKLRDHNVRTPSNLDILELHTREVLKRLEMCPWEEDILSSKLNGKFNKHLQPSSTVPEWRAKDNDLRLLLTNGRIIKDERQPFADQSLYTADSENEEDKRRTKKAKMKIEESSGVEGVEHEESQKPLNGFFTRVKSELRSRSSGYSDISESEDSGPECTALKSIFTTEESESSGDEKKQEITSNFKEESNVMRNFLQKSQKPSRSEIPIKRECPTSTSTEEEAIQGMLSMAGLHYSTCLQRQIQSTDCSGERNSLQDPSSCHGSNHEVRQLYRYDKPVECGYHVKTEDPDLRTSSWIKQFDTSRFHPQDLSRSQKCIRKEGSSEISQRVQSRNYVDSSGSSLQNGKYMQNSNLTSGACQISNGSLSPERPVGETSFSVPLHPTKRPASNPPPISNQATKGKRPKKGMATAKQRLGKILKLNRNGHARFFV
The test can be described thus: Inhibition of KDM7A (unknown origin) using K27me2 peptide as substrate by MALDI assay.

Test [8] concerns the target Lysine-specific demethylase 5A (Homo sapiens, UniProt P29375). In words: Inhibition of KDM5A (unknown origin) using H3K4me3 peptide and 2-oxoglutarate as substrate after 1 hr by FDH-coupled assay. The method, boiled down: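 Run as the FDH-coupled KDM4C format, with compounds in DMSO and activity relative to a DMSO control. KDM4A was used at 0.37 mg/mL final with H3K9me3 peptide. KDM5A was used at 0.64 mg/mL final with H3K4me3 peptide. Values are means of two experiments.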

Test [9] has as its target T3, Lysine-specific demethylase 4C (Homo sapiens, UniProt Q9H3R0).
T3 sequence (Q9H3R0 whole entry): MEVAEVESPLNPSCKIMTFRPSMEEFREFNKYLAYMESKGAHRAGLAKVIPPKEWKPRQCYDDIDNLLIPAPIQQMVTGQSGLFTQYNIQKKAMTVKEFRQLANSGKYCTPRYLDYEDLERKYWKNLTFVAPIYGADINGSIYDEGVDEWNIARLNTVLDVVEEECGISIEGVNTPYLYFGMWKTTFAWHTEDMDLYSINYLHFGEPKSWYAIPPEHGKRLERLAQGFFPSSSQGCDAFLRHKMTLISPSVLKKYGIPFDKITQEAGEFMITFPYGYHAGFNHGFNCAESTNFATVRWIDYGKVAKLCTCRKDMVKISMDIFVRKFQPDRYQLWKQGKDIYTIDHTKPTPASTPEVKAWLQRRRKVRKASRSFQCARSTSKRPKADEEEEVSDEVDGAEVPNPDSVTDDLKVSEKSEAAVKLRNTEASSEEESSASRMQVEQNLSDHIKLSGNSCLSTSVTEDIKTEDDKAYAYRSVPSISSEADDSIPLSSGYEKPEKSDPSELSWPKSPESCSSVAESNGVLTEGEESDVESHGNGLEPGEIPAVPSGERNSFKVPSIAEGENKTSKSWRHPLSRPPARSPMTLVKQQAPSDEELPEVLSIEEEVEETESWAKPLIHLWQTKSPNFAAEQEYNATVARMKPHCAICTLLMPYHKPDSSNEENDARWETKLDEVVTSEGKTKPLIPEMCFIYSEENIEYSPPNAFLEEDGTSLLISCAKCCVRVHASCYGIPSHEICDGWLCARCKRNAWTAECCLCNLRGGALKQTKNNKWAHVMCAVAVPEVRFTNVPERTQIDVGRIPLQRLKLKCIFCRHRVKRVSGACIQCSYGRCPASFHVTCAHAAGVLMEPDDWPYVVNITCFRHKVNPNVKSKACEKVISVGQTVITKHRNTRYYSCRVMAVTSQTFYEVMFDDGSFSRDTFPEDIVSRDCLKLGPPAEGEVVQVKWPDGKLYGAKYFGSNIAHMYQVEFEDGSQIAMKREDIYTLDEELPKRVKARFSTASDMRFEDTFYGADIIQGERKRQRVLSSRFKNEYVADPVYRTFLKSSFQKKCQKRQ
The test can be described thus: Inhibition of KDM4C (unknown origin) using H3K9me3 peptide and 2-oxoglutarate as substrate after 1 hr by FDH-coupled assay.

In test [10] the target is Lysine-specific demethylase 6A (Homo sapiens, UniProt O15550). In words: Inhibition of human recombinant KDM6A after 120 mins.
Sequence of Lysine-specific demethylase 6A (O15550 whole entry): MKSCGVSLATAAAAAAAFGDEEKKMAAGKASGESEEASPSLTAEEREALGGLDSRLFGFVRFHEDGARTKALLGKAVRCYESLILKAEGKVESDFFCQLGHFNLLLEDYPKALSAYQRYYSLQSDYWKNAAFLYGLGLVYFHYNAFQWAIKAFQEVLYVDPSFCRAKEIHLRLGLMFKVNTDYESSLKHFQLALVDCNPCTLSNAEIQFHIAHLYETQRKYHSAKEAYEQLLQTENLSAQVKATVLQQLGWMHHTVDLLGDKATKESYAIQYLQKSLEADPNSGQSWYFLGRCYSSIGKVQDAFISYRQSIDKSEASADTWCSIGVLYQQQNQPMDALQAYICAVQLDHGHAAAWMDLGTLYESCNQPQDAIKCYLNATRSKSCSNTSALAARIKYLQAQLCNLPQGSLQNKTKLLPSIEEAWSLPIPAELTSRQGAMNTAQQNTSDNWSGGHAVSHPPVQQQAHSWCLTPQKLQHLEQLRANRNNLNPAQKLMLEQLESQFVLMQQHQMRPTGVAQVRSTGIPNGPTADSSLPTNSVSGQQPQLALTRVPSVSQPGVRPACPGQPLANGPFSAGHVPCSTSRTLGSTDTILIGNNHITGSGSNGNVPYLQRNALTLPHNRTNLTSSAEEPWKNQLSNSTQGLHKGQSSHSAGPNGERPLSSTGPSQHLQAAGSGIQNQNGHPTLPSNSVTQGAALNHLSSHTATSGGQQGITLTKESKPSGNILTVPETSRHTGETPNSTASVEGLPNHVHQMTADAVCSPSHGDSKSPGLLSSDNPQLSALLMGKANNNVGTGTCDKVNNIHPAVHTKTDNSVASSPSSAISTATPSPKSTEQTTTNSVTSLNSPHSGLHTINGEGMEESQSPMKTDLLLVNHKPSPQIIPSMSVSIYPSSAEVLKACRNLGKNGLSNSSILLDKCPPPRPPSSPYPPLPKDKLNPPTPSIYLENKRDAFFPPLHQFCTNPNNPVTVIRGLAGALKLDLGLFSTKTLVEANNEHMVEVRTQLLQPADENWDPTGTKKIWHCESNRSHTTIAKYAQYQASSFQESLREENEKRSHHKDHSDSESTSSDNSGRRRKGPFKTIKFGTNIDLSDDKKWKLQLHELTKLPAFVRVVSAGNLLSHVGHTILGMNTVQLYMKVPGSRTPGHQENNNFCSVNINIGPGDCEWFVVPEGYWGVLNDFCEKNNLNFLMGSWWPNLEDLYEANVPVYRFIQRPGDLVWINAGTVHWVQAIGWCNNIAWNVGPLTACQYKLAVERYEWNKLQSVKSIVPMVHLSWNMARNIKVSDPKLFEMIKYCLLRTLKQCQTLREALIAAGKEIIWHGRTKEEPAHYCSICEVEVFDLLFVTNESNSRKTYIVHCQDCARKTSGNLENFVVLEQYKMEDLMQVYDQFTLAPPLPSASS

Active and inactive are the calls of the source. No cut-off for these calls is given here.

Sequence of Lysine-specific demethylase 5A (P29375 whole entry): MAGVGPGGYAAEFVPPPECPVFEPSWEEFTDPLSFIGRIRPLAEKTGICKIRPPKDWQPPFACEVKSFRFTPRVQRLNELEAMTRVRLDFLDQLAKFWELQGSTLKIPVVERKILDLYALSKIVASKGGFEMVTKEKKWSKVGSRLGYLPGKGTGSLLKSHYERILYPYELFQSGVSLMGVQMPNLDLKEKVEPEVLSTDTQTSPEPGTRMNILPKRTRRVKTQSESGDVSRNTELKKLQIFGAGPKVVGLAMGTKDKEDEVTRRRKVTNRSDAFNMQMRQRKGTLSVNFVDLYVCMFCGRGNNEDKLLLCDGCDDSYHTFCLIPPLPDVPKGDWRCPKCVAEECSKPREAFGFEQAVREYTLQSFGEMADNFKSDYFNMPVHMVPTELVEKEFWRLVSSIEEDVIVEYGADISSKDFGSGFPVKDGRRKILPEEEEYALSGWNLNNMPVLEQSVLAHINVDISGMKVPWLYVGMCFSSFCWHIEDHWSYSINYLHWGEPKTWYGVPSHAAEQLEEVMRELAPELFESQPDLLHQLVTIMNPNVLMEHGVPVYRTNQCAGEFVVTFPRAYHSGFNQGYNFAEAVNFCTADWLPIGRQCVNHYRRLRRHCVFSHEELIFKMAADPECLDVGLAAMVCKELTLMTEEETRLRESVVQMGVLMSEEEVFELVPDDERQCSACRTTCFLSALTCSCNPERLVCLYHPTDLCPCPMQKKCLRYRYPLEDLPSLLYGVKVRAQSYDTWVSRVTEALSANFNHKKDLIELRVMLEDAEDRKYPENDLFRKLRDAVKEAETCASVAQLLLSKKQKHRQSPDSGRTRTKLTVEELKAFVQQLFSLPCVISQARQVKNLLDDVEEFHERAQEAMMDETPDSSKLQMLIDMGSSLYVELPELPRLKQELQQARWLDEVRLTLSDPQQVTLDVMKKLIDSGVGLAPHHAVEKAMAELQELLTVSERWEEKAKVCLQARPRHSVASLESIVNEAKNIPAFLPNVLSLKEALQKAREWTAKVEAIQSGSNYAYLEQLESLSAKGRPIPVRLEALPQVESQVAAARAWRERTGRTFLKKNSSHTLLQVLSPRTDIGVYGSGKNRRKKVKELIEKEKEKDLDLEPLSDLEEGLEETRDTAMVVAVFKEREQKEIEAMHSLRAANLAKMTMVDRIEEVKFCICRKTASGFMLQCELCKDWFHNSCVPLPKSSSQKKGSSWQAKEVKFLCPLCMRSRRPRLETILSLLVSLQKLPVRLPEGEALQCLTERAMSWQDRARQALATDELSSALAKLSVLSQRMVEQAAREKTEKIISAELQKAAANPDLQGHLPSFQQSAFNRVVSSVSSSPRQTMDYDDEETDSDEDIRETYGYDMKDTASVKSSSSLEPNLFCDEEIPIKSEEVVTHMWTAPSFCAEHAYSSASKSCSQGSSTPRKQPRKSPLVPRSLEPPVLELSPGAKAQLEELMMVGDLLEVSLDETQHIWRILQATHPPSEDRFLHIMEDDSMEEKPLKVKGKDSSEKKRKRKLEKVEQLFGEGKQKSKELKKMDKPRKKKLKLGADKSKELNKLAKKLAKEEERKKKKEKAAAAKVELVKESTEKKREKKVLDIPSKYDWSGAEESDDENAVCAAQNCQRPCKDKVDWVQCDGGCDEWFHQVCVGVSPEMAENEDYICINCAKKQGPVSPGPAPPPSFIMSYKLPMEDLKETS

For `O=C(O)CCN(O)C(=O)CCCCCCCCC1CC1`, the Activity entry (in the test with HeLa [1]; in the test with HeLa [2]; in [3]; in test [4]) was “Dose-dependent effect” in each case. Also, the inhibition entry in test [5] and in [6] was “Active” each time. The half-maximal inhibitory concentration (IC50) (commonly the point on the concentration scale where inhibition reaches its midpoint) is 200 nM in [7], 55 µM in test [8], 83 µM in [9] and more than 100 µM in [10].

For the compound `CN(C)CCCCCCCCC(=O)N(O)CCC(=O)O`, the half-maximal inhibitory concentration (IC50) in test [7] stood at 1600 nM; in test [8] it was 13 µM; in [9] it was 2.2 µM.

These data come from ChEMBL document CHEMBL2424657, “Identification of the KDM2/7 histone lysine demethylase subfamily inhibitor and its antiproliferative activity” (J Med Chem, 2013).
